Tested on: not listed separately
Experiment: Partition coefficient (logD6.5)
Conditions: octanol/water, pH 6.5

SMILES	logD
CCCC[C@H](N[C@@H](Cc1ccccc1)C(=O)N1CCC(OCOC)CC1)C(=O)N[C@@H](CC1CCCCC1)[C@@H](O)C[C@H](C(=O)NCc1ccccc1)C(C)C	> 5
CCCC[C@H](N[C@@H](Cc1ccccc1)C(=O)N1CCC(OCOC)CC1)C(=O)N[C@@H](CC1CCCCC1)[C@@H](O)C[C@H](C(=O)NCCN1CCOCC1)C(C)C	> 5

Tested on: not listed separately
Experiment: Average peak plasma concentration of compound after 10 mg/kg intraduodenal administration to Ferret
Conditions: plasma

SMILES	Cmax
CCCC[C@H](N[C@@H](Cc1ccccc1)C(=O)N1CCC(OCOC)CC1)C(=O)N[C@@H](CC1CCCCC1)[C@@H](O)C[C@H](C(=O)NCCN1CCOCC1)C(C)C	6500 ng/mL

Tested on: not listed separately
Experiment: Average area under curve at 10 mg/kg dose after intraduodenal administration to Ferret
Conditions: in vivo

SMILES	AUC
CCCC[C@H](N[C@@H](Cc1ccccc1)C(=O)N1CCC(OCOC)CC1)C(=O)N[C@@H](CC1CCCCC1)[C@@H](O)C[C@H](C(=O)NCCN1CCOCC1)C(C)C	9750 ng·h/mL

Tested on: not listed separately
Experiment: Oral bioavailability in dog (salt depleted)
Conditions: in vivo

SMILES	bioavailability
CCCC[C@H](N[C@@H](Cc1ccccc1)C(=O)N1CCC(OCOC)CC1)C(=O)N[C@@H](CC1CCCCC1)[C@@H](O)C[C@H](C(=O)NCCN1CCOCC1)C(C)C	52%

Biological target: T1, Renin (Rattus norvegicus, UniProt P08424)
T1 sequence (P08424 whole entry): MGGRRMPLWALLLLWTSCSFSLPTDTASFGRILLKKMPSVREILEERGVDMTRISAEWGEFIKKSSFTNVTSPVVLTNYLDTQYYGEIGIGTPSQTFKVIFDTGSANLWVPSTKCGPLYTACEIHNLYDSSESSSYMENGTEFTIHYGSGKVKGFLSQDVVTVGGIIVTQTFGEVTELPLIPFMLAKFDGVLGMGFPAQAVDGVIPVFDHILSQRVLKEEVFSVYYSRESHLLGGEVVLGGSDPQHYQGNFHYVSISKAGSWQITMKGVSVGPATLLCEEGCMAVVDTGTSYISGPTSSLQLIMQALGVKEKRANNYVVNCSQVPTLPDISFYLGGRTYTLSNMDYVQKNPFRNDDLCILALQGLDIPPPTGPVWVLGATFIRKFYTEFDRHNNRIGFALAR
Experiment: Tested in vitro for its ability to inhibit the rat plasma renin
Type: cell-free
Conditions: not given
Outline: (§1)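 IC50 against renin in plasma from the named species (dog, ferret, human, rat); single determination in most cases.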

SMILES	IC50
CCCC[C@H](N[C@@H](Cc1ccccc1)C(=O)N1CCC(OCOC)CC1)C(=O)N[C@@H](CC1CCCCC1)[C@@H](O)C[C@H](C(=O)NCCN1CCOCC1)C(C)C	3800 nM

Tested on: not listed separately
Experiment: Oral bioavailability in ferret
Conditions: in vivo

SMILES	bioavailability
CCCC[C@H](N[C@@H](Cc1ccccc1)C(=O)N1CCC(OCOC)CC1)C(=O)N[C@@H](CC1CCCCC1)[C@@H](O)C[C@H](C(=O)NCCN1CCOCC1)C(C)C	51%

Tested on: Canis familiaris
Experiment: Mean arterial pressure response following 1 mg/kg intravenous administration to salt depleted dog
Conditions: in vivo

SMILES	Arterial pressure
CCCC[C@H](N[C@@H](Cc1ccccc1)C(=O)N1CCC(OCOC)CC1)C(=O)N[C@@H](CC1CCCCC1)[C@@H](O)C[C@H](C(=O)NCCN1CCOCC1)C(C)C	2849 % mmHg min

Tested on: Canis familiaris
Experiment: Mean arterial pressure response following 10 mg/kg intraduodenal administration to salt depleted dog
Conditions: in vivo, other

SMILES	Arterial pressure
CCCC[C@H](N[C@@H](Cc1ccccc1)C(=O)N1CCC(OCOC)CC1)C(=O)N[C@@H](CC1CCCCC1)[C@@H](O)C[C@H](C(=O)NCCN1CCOCC1)C(C)C	6449 % mmHg min

Tested on: not listed separately
Experiment: Average peak plasma concentration of compound after 1 mg/kg intravenous administration to rat
Conditions: in vivo

SMILES	Cmax
CCCC[C@H](N[C@@H](Cc1ccccc1)C(=O)N1CCC(OCOC)CC1)C(=O)N[C@@H](CC1CCCCC1)[C@@H](O)C[C@H](C(=O)NCc1ccccc1)C(C)C	1660 ng/mL

Same assay, conditions: plasma

SMILES	Cmax
CCCC[C@H](N[C@@H](Cc1ccccc1)C(=O)N1CCC(OCOC)CC1)C(=O)N[C@@H](CC1CCCCC1)[C@@H](O)C[C@H](C(=O)NCCN1CCOCC1)C(C)C	680 ng/mL

Tested on: not listed separately
Experiment: Average peak plasma concentration of compound after 1 mg/kg intravenous administration to Ferret
Conditions: plasma

SMILES	Cmax
CCCC[C@H](N[C@@H](Cc1ccccc1)C(=O)N1CCC(OCOC)CC1)C(=O)N[C@@H](CC1CCCCC1)[C@@H](O)C[C@H](C(=O)NCCN1CCOCC1)C(C)C	2840 ng/mL

Organism: Homo sapiens
Experiment: not given
Conditions: Liver, Microsome

SMILES	Rate (nM min-1 (nM of cytochrome P450)-1)
CCCC[C@H](N[C@@H](Cc1ccccc1)C(=O)N1CCC(OCOC)CC1)C(=O)N[C@@H](CC1CCCCC1)[C@@H](O)C[C@H](C(=O)NCCN1CCOCC1)C(C)C	3.71

Tested on: not listed separately
Experiment: Average peak plasma concentration of compound after 10 mg/kg intraduodenal administration to rat
Conditions: in vivo

SMILES	Cmax
CCCC[C@H](N[C@@H](Cc1ccccc1)C(=O)N1CCC(OCOC)CC1)C(=O)N[C@@H](CC1CCCCC1)[C@@H](O)C[C@H](C(=O)NCc1ccccc1)C(C)C	930 ng/mL

Same assay, conditions: plasma

SMILES	Cmax
CCCC[C@H](N[C@@H](Cc1ccccc1)C(=O)N1CCC(OCOC)CC1)C(=O)N[C@@H](CC1CCCCC1)[C@@H](O)C[C@H](C(=O)NCCN1CCOCC1)C(C)C	910 ng/mL

Biological target: T2, Renin (Homo sapiens, UniProt P00797)
T2 sequence (P00797 whole entry): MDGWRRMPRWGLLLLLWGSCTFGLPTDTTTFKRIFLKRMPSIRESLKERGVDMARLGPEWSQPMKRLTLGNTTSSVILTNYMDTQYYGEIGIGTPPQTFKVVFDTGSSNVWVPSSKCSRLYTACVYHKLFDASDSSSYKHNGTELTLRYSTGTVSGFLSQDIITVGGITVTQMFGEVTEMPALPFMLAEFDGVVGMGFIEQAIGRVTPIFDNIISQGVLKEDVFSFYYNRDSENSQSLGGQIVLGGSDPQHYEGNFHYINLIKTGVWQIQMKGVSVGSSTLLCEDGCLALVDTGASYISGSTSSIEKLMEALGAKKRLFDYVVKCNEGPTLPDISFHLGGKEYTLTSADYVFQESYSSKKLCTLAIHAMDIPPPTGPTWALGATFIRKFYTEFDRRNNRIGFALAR
Experiment: Tested in vitro for its ability to inhibit the human plasma renin
Type: cell-free
Conditions: not given
Outline: as §1

SMILES	IC50
CCCC[C@H](N[C@@H](Cc1ccccc1)C(=O)N1CCC(OCOC)CC1)C(=O)N[C@@H](CC1CCCCC1)[C@@H](O)C[C@H](C(=O)NCc1ccccc1)C(C)C	14 nM
CCCC[C@H](N[C@@H](Cc1ccccc1)C(=O)N1CCC(OCOC)CC1)C(=O)N[C@@H](CC1CCCCC1)[C@@H](O)C[C@H](C(=O)NCCN1CCOCC1)C(C)C	3.9 nM

Biological target: Renin (Mustela putorius furo)
Experiment: Tested in vitro for its ability to inhibit the ferret plasma renin
Conditions: not given

SMILES	IC50
CCCC[C@H](N[C@@H](Cc1ccccc1)C(=O)N1CCC(OCOC)CC1)C(=O)N[C@@H](CC1CCCCC1)[C@@H](O)C[C@H](C(=O)NCCN1CCOCC1)C(C)C	170 nM

Tested on: not listed separately
Experiment: Average area under curve for the compound at 1 mg/kg dose after intravenous administration to rat
Conditions: in vivo

SMILES	AUC
CCCC[C@H](N[C@@H](Cc1ccccc1)C(=O)N1CCC(OCOC)CC1)C(=O)N[C@@H](CC1CCCCC1)[C@@H](O)C[C@H](C(=O)NCc1ccccc1)C(C)C	1540 ng·h/mL
CCCC[C@H](N[C@@H](Cc1ccccc1)C(=O)N1CCC(OCOC)CC1)C(=O)N[C@@H](CC1CCCCC1)[C@@H](O)C[C@H](C(=O)NCCN1CCOCC1)C(C)C	242 ng·h/mL

Tested on: not listed separately
Experiment: Average area under curve at 1 mg/kg intravenous administration to salt depleted dog
Conditions: in vivo

SMILES	AUC
CCCC[C@H](N[C@@H](Cc1ccccc1)C(=O)N1CCC(OCOC)CC1)C(=O)N[C@@H](CC1CCCCC1)[C@@H](O)C[C@H](C(=O)NCCN1CCOCC1)C(C)C	1260 ng·h/mL

Tested on: not listed separately
Experiment: Oral bioavailability in rat
Conditions: in vivo, intraduodenal, 10 mg/kg

SMILES	bioavailability
CCCC[C@H](N[C@@H](Cc1ccccc1)C(=O)N1CCC(OCOC)CC1)C(=O)N[C@@H](CC1CCCCC1)[C@@H](O)C[C@H](C(=O)NCc1ccccc1)C(C)C	7%

Biological target: Renin (Canis familiaris)
Experiment: Tested in vitro for its ability to inhibit the dog plasma renin
Conditions: not given

SMILES	IC50
CCCC[C@H](N[C@@H](Cc1ccccc1)C(=O)N1CCC(OCOC)CC1)C(=O)N[C@@H](CC1CCCCC1)[C@@H](O)C[C@H](C(=O)NCCN1CCOCC1)C(C)C	14 nM

Tested on: not listed separately
Experiment: C(compound) was tested for percent […] bioavailability in rat
Type: ADME, organism-based
Conditions: in vivo, po
Outline: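 Intraduodenal rather than oral dosing: 10 mg/kg id, plus a 1 mg/kg iv bolus. Plasma drug levels were measured by renin-inhibition bioassay, which counts active metabolites as parent. Level–time data were fitted to a biexponential decay model to give AUC. Bioavailability is the dose-corrected AUCid/AUCiv for each experiment, given as mean ± SD of the mean; n=3 unless noted.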

SMILES	bioavailability
CCCC[C@H](N[C@@H](Cc1ccccc1)C(=O)N1CCC(OCOC)CC1)C(=O)N[C@@H](CC1CCCCC1)[C@@H](O)C[C@H](C(=O)NCCN1CCOCC1)C(C)C	50%

Tested on: not listed separately
Experiment: Average area under curve at 10 mg/kg intraduodenal administration to salt depleted dog
Conditions: in vivo

SMILES	AUC
CCCC[C@H](N[C@@H](Cc1ccccc1)C(=O)N1CCC(OCOC)CC1)C(=O)N[C@@H](CC1CCCCC1)[C@@H](O)C[C@H](C(=O)NCCN1CCOCC1)C(C)C	6530 ng·h/mL

Tested on: not listed separately
Experiment: Average peak plasma concentration of compound after 1 mg/kg intravenous administration in salt depleted dog
Conditions: plasma

SMILES	Cmax
CCCC[C@H](N[C@@H](Cc1ccccc1)C(=O)N1CCC(OCOC)CC1)C(=O)N[C@@H](CC1CCCCC1)[C@@H](O)C[C@H](C(=O)NCCN1CCOCC1)C(C)C	7000 ng/mL

Tested on: not listed separately
Experiment: Partition coefficient (logD7.4)
Conditions: octanol/water, pH 7.4

SMILES	logD
CCCC[C@H](N[C@@H](Cc1ccccc1)C(=O)N1CCC(OCOC)CC1)C(=O)N[C@@H](CC1CCCCC1)[C@@H](O)C[C@H](C(=O)NCc1ccccc1)C(C)C	> 5
CCCC[C@H](N[C@@H](Cc1ccccc1)C(=O)N1CCC(OCOC)CC1)C(=O)N[C@@H](CC1CCCCC1)[C@@H](O)C[C@H](C(=O)NCCN1CCOCC1)C(C)C	> 5

Tested on: not listed separately
Experiment: Average peak plasma concentration of compound at 10 mg/kg intraduodenal administration in salt depleted dog
Conditions: plasma

SMILES	Cmax
CCCC[C@H](N[C@@H](Cc1ccccc1)C(=O)N1CCC(OCOC)CC1)C(=O)N[C@@H](CC1CCCCC1)[C@@H](O)C[C@H](C(=O)NCCN1CCOCC1)C(C)C	1830 ng/mL

Tested on: not listed separately
Experiment: Average area under curve for the compound at 10 mg/kg dose after intraduodenal administration to rat
Conditions: in vivo

SMILES	AUC
CCCC[C@H](N[C@@H](Cc1ccccc1)C(=O)N1CCC(OCOC)CC1)C(=O)N[C@@H](CC1CCCCC1)[C@@H](O)C[C@H](C(=O)NCc1ccccc1)C(C)C	1100 ng·h/mL
CCCC[C@H](N[C@@H](Cc1ccccc1)C(=O)N1CCC(OCOC)CC1)C(=O)N[C@@H](CC1CCCCC1)[C@@H](O)C[C@H](C(=O)NCCN1CCOCC1)C(C)C	1220 ng·h/mL

Tested on: not listed separately
Experiment: Average area under curve for compound at 1 mg/kg dose intravenous administration to Ferret
Conditions: in vivo

SMILES	AUC
CCCC[C@H](N[C@@H](Cc1ccccc1)C(=O)N1CCC(OCOC)CC1)C(=O)N[C@@H](CC1CCCCC1)[C@@H](O)C[C@H](C(=O)NCCN1CCOCC1)C(C)C	1870 ng·h/mL
